Molecules are shown by their SMILES. Converted amounts (≈) assume the structure as drawn. Some results are limits rather than exact numbers.

This is an account of results in ChEMBL document CHEMBL1828512, “Potent, metabolically stable benzopyrimido-pyrrolo-oxazine-dione (BPO) CFTR inhibitors for polycystic kidney disease” (J Med Chem, 2011).

Data set [1] in a line: Metabolic stability of the compound in rat liver microsomes assessed as disappearance of compound after 30 mins by LC/MS analysis in presence of NADPH. The conditions noted are these: read-out: Drug metabolism. The class given is ADME, Microsome. Summed up:
(§1)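 Compound at 5 µM was incubated with rat liver microsomes (1 mg protein/mL) in 100 mM potassium phosphate at 37 °C, with 0 or 1 mM NADPH. Samples were chilled, extracted with ethyl acetate, dried and taken up in mobile phase. Analysis was reverse-phase C18 LC/MS on a 5–95% acetonitrile gradient with negative ion detection.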
On the technique in general: Liver microsomes are vesicles of endoplasmic reticulum, rich in cytochrome P450 enzymes.

A short description of data set [2]: Solubility of the compound in albumin free saline. It counts as physicochemical. To be noted: buffer.
Another data set relates to Liver microsomes. Kind of data set: Metabolic stability of the compound in rat liver microsomes assessed as disappearance of compound after 30 mins by LC/MS analysis in absence of NADPH. The class given is ADME, Microsome. To be noted: 0.5 h. Summed up:
as §1

The target of data set [3] is Cystic fibrosis transmembrane conductance regulator (Homo sapiens, UniProt P13569). The data set is described as follows: Inhibition of human wild-type CFTR expressed in FRT cells coexpressing YFP-H148Q assessed as inhibition of cAMP agonist-induced iodide influx after 45 mins by fluorescence plate-reader analysis. The class given is functional, cell-based.
A short description of data set [4]: Solubility of the compound in aqueous phosphate buffer at pH 7.4. It counts as physicochemical. The gist of the method: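 Solubility was measured in aqueous phosphate buffer at pH 7.4.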
The next data set relates to Kidney. Kind of data set: Inhibition of 8-Br-cAMP-induced renal cystogenesis in mouse embryonic kidney organ culture model after 5 days by inverted microscopic analysis. The conditions noted are these: 120 h. The class given is functional, tissue-based.

Chain of Cystic fibrosis transmembrane conductance regulator (P13569 whole entry): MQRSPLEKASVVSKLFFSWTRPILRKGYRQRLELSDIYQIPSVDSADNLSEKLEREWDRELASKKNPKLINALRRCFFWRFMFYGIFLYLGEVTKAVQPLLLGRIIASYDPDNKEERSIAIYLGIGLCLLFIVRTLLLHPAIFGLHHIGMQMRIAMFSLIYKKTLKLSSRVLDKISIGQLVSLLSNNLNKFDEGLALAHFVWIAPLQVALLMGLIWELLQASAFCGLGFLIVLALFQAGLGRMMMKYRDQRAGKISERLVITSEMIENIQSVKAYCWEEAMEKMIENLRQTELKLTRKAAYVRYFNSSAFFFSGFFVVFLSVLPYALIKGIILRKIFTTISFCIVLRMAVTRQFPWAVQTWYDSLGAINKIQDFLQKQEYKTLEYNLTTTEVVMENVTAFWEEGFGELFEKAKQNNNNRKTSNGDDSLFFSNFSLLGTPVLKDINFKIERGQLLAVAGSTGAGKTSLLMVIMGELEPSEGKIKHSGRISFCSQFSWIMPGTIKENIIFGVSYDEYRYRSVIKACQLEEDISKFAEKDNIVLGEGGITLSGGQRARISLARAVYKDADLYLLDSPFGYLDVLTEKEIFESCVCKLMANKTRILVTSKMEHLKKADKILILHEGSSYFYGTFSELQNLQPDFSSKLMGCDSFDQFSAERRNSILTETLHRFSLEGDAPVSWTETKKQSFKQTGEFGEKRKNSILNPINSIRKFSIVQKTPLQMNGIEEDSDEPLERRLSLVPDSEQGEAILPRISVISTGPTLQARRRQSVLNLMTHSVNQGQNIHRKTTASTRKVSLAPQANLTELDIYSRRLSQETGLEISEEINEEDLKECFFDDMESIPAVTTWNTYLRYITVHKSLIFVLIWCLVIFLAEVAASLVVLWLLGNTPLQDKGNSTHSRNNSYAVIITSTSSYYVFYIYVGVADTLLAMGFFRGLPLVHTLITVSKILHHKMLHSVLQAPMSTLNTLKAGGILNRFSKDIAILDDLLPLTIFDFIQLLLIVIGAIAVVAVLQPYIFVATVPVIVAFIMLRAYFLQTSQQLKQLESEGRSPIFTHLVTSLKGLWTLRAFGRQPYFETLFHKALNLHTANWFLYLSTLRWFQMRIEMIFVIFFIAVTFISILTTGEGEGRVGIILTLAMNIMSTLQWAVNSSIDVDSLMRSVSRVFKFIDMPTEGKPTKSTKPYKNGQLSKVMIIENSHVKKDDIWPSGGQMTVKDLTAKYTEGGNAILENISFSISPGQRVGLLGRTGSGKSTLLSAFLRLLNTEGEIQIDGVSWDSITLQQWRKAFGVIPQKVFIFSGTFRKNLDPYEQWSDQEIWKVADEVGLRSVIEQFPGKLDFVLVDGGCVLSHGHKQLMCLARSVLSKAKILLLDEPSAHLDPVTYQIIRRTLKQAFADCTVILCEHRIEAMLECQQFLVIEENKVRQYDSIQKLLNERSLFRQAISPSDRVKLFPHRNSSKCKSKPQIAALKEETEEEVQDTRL

Broadly, the solubility is how much of the substance goes into solution per volume. Low values mean little dissolved substance, high ones much dissolved substance. For the molecule `Cc1ccc(C2Nc3ccccc3-n3c(-c4ccccc4)c4c(=O)n(C)c(=O)n(C)c4c32)o1` (configuration not stated), the metabolised at 0.5 h in data set [1] was determined as 60%. The solubility in data set [2] was less than 2 µM. Moreover, in the data set with Liver microsomes, the Stability entry is “Stable”.

As usually defined, the IC50 is the concentration needed to halve the response being measured. Take `Cn1c(=O)c2c(-c3ccccc3)n3c(c2n(C)c1=O)C(c1ccc(-c2ccccc2)o1)Nc1ccccc1-3` (configuration not stated): the IC50 result in data set [3] was “Not Active”.

For the molecule `Cn1c(=O)c2c(-c3ccccc3)n3c(c2n(C)c1=O)C(c1cc2ccccc2o1)Nc1ccccc1-3` (configuration not stated), the IC50 entry in data set [3] is “Not Active”. On the same count and under the same terms, next, `Cc1ccc(C2c3c4c(c(-c5ccccc5)n3-c3ccccc3N2C(=O)CCl)c(=O)n(C)c(=O)n4C)o1` (configuration not stated): “Not Active”; `CC(=O)N1c2ccccc2-n2c(-c3ccccc3)c3c(=O)n(C)c(=O)n(C)c3c2C1c1ccc(C)o1` (configuration not stated): “Not Active”. Regarding `Cn1c(=O)c2c(-c3ccccc3)n3c(c2n(C)c1=O)C(c1ccc(Br)o1)Oc1ccc(C(=O)O)cc1-3` (configuration not stated), the metabolised at 0.5 h in data set [1] is less than 5%. In data set [4], this molecule had a solubility of 17 µM (≈ 9.32 µg/mL). In the data set with Kidney, this molecule came in with an IC50 of 100 nM.

Take `Cc1ccc(C2c3c4c(c(-c5ccccc5)n3-c3ccccc3N2S(C)(=O)=O)c(=O)n(C)c(=O)n4C)o1` (configuration not stated): the half-inhibitory concentration (IC50) result in data set [3] is “Not Active”.

Turning to `Cn1c(=O)c2c(-c3ccccc3)n3c(c2n(C)c1=O)C(c1ccc(CO)o1)Nc1ccccc1-3` (configuration not stated), in data set [3], the half-inhibitory concentration (IC50) result was “Not Active”.
